# TPT1 inhibitor: Candida albicans TPT1 enzyme inhibitors, primary screen, biochemical, fluorescence polarization; tRNA 2'-phosphotransferase TPT1 (Candida albicans SC5314); recombinant caTPT1, FP RNA substrate dephosphorylation; inhibition, % at 5 µM; hit rate 0.81% among 300,000;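 active = inhibition above the mean of all tested compounds plus 3 SD, set per screening campaign, cut at about 24% in these data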
# Rpn11 block: Rpn11 (PSMD14) deubiquitinase inhibitors, primary screen, biochemical, fluorescence polarization, uHTS; 26S proteasome non-ATPase regulatory subunit 14 (Homo sapiens), O00487; human 26S proteasome, Ub4-pepOG fluorescence polarization; 20S core pre-blocked with epoxomicin; calls only at 20 µM; hit rate 0.59% among 360,000;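 active = inhibition at 20 µM, scaled to each plate's controls, above about 33%, limit read from the data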
# CSN inh: inhibitors of CSN-mediated cullin deneddylation, primary screen, biochemical, fluorescence polarization, uHTS; inhibition, % at 12.5 µM; AID 651999, 2013; COP9 signalosome complex subunit 5 (Homo sapiens), Q92905; Purified CSN, SCF-Nedd8-OG deneddylation; hit rate 0.38% among 360,000;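 active = pattern-corrected inhibition above about 35%, with an unprinted fluorescence ratio check between 0.5 and 1.5, limit read from the data, passing the limit was not always enough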
#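 Material: purified human Csn5 enzyme expressed in HEK293T cells / Medium: Tris buffer pH 7.5, NaCl, DTT, Tween-20, trehalose, ovalbumin / Compound dosing: 12.5 µM single point / Schedule: 90 min incubation of compound, enzyme and substrate at room temperature / Signal: fluorescence polarization of the substrate / Control set: no-enzyme wells high, enzyme-with-substrate wells low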
# HNF4A DNA FP: change in binding of human HNF4A to DNA, primary screen, biochemical, fluorescence polarization, FITC-DNA | activity change, % at 10 µM | 1 h | hit rate 0.3% among 360,000 | Hepatocyte nuclear factor 4-alpha (Homo sapiens), P41235; in the data active = activity change above about 30%, passing the limit was not always enough
# SUMO HTRF inh: inhibitors of in vitro SUMOylation cascade, primary screen, biochemical, HTRF, uHTS | SUMO-conjugating enzyme UBC9 (Homo sapiens), P63279 | HTRF SUMOylation assay, SAE1/SAE2 + UBC9 | inhibition, % at 35 µM | hit rate 0.36% among 290,000 | AID 2006, 2009; in the data active = inhibition above about 50%, passing the limit was not always enough
# Target sequence (P63279 whole entry, looked up): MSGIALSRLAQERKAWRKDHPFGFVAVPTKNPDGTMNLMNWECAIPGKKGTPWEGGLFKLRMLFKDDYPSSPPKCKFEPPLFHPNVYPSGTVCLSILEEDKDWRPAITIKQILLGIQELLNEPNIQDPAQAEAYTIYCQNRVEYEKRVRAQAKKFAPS
# SENP1 inh: human SENP1 catalytic domain inhibitors, primary screen, biochemical, FRET, uHTS | Sentrin-specific protease 1 (Homo sapiens), Q9P0U3 | recombinant SENP1 catalytic domain, CyPet-SUMO1-YPet FRET cleavage | inhibition, % at 10 µM | hit rate 0.21% among 360,000 | AID 624204, 2012;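 active = inhibition at least 30% at 10 µM, raw YFP signal under a set limit, fluorescence ratio 0.5 to 1.5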
# Target sequence (Q9P0U3 419-644 limits assumed): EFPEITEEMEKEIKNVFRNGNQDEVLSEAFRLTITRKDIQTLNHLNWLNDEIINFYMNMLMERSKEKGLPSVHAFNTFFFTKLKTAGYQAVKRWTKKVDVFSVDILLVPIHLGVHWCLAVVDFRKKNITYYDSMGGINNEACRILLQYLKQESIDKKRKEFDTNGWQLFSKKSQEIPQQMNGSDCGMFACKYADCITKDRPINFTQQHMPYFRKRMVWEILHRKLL
#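 Controls: no-enzyme wells low, DMSO-plus-enzyme wells high control. Test system: human recombinant His6-tagged SENP1 catalytic domain enzyme. Reagent: SFCypet-SUMO1-SFYpet FRET protein substrate, 25 nM final. Doses: one dose per compound, 10 µM, 0.5% DMSO. Detection: FRET, CFP and YFP emission. Timing: 50 min reaction at room temperature.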
# Numbers stand for hits; - = inactive; . = no result shown; + = active, no number. In the library only some 1.8% were active in any assay of this set; here they are far more common.
SMILES,TPT1 inhibitor,Rpn11 block,CSN inh,HNF4A DNA FP,SUMO HTRF inh,SENP1 inh
Cc1ccc(NC(=O)c2ccc(Cl)c(N3C(=O)CCC3=O)c2)cc1,-,-,-,54.9,-,-
Cc1cc(/C=C2\SC(=O)N(C)C2=O)c(C)n1-c1ccc(S(N)(=O)=O)cc1,-,-,-,-,-,-
N#CC1=C(N)n2c(s/c(=C\c3ccco3)c2=O)=C(C#N)C1c1ccco1 (stereo not given),-,-,-,-,-,-
CC(=O)NC(c1cccs1)c1cc([N+](=O)[O-])c2cccnc2c1O (stereo not given),-,+,-,-,-,-
CNc1ncnc2c1ncn2[C@H]1CN(Cc2cccc3ccccc23)C[C@@H](CO)O1,.,-,-,-,.,-
Cc1ccc(-n2c(O)c(/C=N/NC(=O)C3COc4ccccc4O3)c3ccccc3c2=O)cc1 (stereo not given),-,-,-,-,-,-
Cc1ccc(S(=O)(=O)N(C)C)cc1NC(=S)NCCc1ccccn1,-,-,-,-,-,-
NC(=O)C1=C[C@@H](c2ccccc2)C[C@@H](OCc2ccc(CO)cc2)O1,-,-,-,-,-,-
CCn1c2ccccc2c2cc(NC(=O)COC(=O)c3ccc(NC(=O)CC#N)cc3)ccc21,-,-,43.0,-,.,-
Oc1c(Cl)cc(Cl)cc1Sc1cc(Cl)cc(Cl)c1O,-,.,.,.,92,.
CC(C)(C)NC(=O)NC(=O)CN1CCN(c2ccccc2O)CC1,-,-,-,-,-,-
CSCCC(NC(=O)c1ccc(Cl)cc1)C(=O)OCC(=O)N1CCCC1=O (stereo not given),-,-,-,-,.,-
Cc1oc2c(c(C)cc3oc(=O)c(CC(=O)N[C@@H](C)C(=O)O)c(C)c32)c1C,-,-,-,-,50.6,-
Cc1ccccc1NC(=O)NCc1ccc2c(c1)OCO2,-,-,-,-,-,-
CN(C)/N=C/C=C1\CCC/C(=C\c2ccc(F)c(F)c2)C1=O,-,-,-,-,-,-
COc1cccc(=O)c2c(C)n(CC(=O)c3ccccc3)c(C)c12,30,-,-,-,-,-
COc1ccccc1NS(=O)(=O)c1cccc(C(=O)N/N=C/c2ccc3c(c2)OCCO3)c1,-,-,-,-,-,-
COc1ccc2c(CN3CCN(c4ccccc4F)CC3)cc(=O)oc2c1,.,-,100,-,.,-
O=C(Cn1sc2ccccc2c1=O)Nc1ccc(F)cc1,.,-,-,-,.,-
O=C(Nc1ccccc1)c1oc2ccccc2c1NC(=O)C1CC1,-,-,-,61,-,-
O=C(Nc1cccc(S(=O)(=O)NC2=NCCCCC2)c1)c1cc(-c2ccco2)nc2ccccc12,-,+,-,-,81,-
C#CCOCCOCCOCCNc1nc(N2CCN(C(=O)CCCCCCCCCCNC(=O)Cn3cc(CCCCCN)nn3)CC2)nc(N2CCN(C(=O)CCCCCCCCCCNC(=O)[C@H]([C@@H](C)CC)n3cc(CCCCN=C(N)N)nn3)CC2)n1,-,+,100,-,.,-
COc1ccc(NS(=O)(=O)c2ccc(NC(=O)c3ccc(N(C)S(C)(=O)=O)cc3)cc2)c(OC)c1,-,-,-,-,-,-
O=C(O)CN1C(=O)/C(=C\c2cccc(OC(=O)c3ccco3)c2)SC1=S,-,-,-,-,-,-
CCOC(=O)c1c(CSc2ccccc2)n(C)c2cc(Br)c(OCC(O)CNC(CO)(CO)CO)cc12 (stereo not given),-,-,70.8,-,.,-
SMILES,TPT1 inhibitor,Rpn11 block,CSN inh,HNF4A DNA FP,SUMO HTRF inh,SENP1 inh
Nc1cc([N+](=O)[O-])cc2oc(-c3ccccc3)cc12,-,-,-,-,-,34.1
CCOC(=O)COc1ccc(Br)cc1/C=C/c1[nH]c(=O)[nH]c(=O)c1[N+](=O)[O-],-,-,38.7,-,-,-
COc1ccc(Cc2n[nH]c(=S)n2NC(=O)Nc2ccc(Cl)c(Cl)c2)cc1,-,-,-,-,97,-
N#C/C(=C\c1ccc(-c2ccc(C(=O)O)cc2)o1)C(=O)NCC1CCCO1 (stereo not given),-,-,-,-,-,-
O=C(O)CSc1cc(NS(=O)(=O)c2cccc([N+](=O)[O-])c2)c2ccccc2c1O,.,-,-,-,88,-
Cc1cc(C(=O)CCC(=O)N(C)CC(=O)Nc2ccccc2Br)c(C)s1,-,-,54,-,.,-
CC(C)(C)NC(=O)COC(=O)CCC(=O)c1ccc(F)cc1,-,-,-,-,-,-
Nc1c(C(=O)N/N=C/c2ccc(Cl)cc2)cnn1-c1ccccc1,-,-,119,-,-,-
COc1ccc2c(c1)CCc1c(C(=O)Nc3cc(C)n(Cc4ccc(Cl)cc4)n3)noc1-2,-,-,91.4,-,-,-
Cc1cc(O)c2c(c1)C(=O)[C@@]13Oc4c5c(c(O)c6c(O)cc(C)cc46)C(=O)C[C@H](O)[C@H]5[C@@H]1[C@@H](O)CC(=O)C3=C2O,.,-,-,-,.,33
O=C(Nc1cccnc1)c1cc2c(ccc3ccccc32)o1,-,+,-,-,-,-
CCN1C(=O)/C(=C/c2ccc(C)s2)NC1=S,-,-,-,-,-,-
CCc1cc(=O)oc2c3c(cc(OCC(=O)NCCCCCC(=O)O)c12)OC(C)(C)CC3,-,-,-,-,53,-
COC(=O)c1c(C)[nH]c(O)c1C=Nc1ccc(Oc2ccccc2)cc1,-,-,89.6,-,-,-
O=C(CCN1C(=O)/C(=C/c2ccc(F)cc2)SC1=S)NNC(=O)c1ccncc1,-,-,-,-,-,-
CCc1ccc(S(=O)(=O)Nc2cc(SCC(=O)O)c(O)c3ccccc23)cc1,-,-,-,-,101,-
COc1[nH]c(/N=C/c2ccccc2)c(C#N)c1C#N,-,-,-,-,-,69.6
O=C(NN=C1CCCCCC1)c1cc(-c2ccccc2)nc2ccccc12,-,-,-,-,-,-
O=C(Nc1ccc(-c2nc3ccccc3o2)cc1)c1ccc2c(c1)OCO2,-,-,-,-,-,-
COC(=O)c1c(NC(=O)CC2Nc3ccccc3NC2=O)sc(C)c1C (stereo not given),-,-,-,44.9,-,-
CCOC(=O)COc1ccc(Br)cc1/C=C\c1[nH]c(=O)[nH]c(=O)c1[N+](=O)[O-],-,-,-,-,-,-
CC(/C=C1\SC(=S)N(CCC(=O)Nc2ccccc2O)C1=O)=C\c1ccccc1,-,.,35.7,47.0,-,-
CC(=O)Nc1ccc(S(=O)(=O)Oc2cccc(/C=C3\SC(N)=NC3=O)c2)cc1,-,-,-,-,50,-
CC(C)=C[C@H]1C[C@H](C)[C@H]2CC[C@H](C)c3c(O)c(O[C@H]4OC[C@H](O)[C@@H](O)[C@@H]4O)c(C)c1c32,.,-,-,-,.,-
